Source: PubChem (several laboratories)
VIM-2 inh: inhibitors of Pseudomonas aeruginosa VIM-2 metallo-beta-lactamase | purified VIM-2, nitrocefin hydrolysis, epi-absorbance fluorescence | inhibition, % at 5.6 µM | 290,000 compounds, 0.89% hits;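 active = inhibition above the mean of all tested compounds plus 3 SD, cutoff set per screening run, cut at about 7.5% in these data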;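 also: red hydrolysis product quenches plate fluorescence so inhibitors raise well fluorescence; 0% = enzyme with DMSO and 100% = DMSO without enzyme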
Fh CTSL1 inh: counter-screen for PFM18AAP inhibitors: inhibitors of F. hepatica cathepsin L1 | recombinant F. hepatica cathepsin L1, Z-Leu-Arg-MCA fluorescence | inhibition, % at 5.96 µM | 300,000 compounds, 0.49% hits | AID 1906;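 active = inhibition above the mean of all tested compounds plus 3 SD, set per screening campaign, cut at about 17% in these data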;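 also: 0% = plate median of test compound wells and 100% = 1 µM Z-Phe-Ala-diazomethylketone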
IMP-1 inh-1: blocks Pseudomonas aeruginosa IMP-1 metallo-beta-lactamase | purified IMP-1, nitrocefin hydrolysis, epi-absorbance fluorescence | inhibition, % at 5.6 µM | 290,000 compounds, 0.45% hits;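 active = inhibition above the mean plus 3 SD of all compounds in the same screening run, cut at about 4.5% in these data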;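 also: 0% = IMP-1 with DMSO and 100% = DMSO wells lacking enzyme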
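System: purified IMP-1 / Input: IMP-1 dispensed at 0.2 nM / Medium: 50 mM HEPES pH 7.1, 50 µM ZnSO4, 0.05% Brij 35 / Timing: 15 min enzyme–compound preincubation, then 25 min nitrocefin reaction, 25 °C / Technique: plate fluorescence quenching by hydrolysis product, ex 480/em 530 nm / Repeats: singlicate testing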
p-CIP stab down: lowers stability of the mouse p/CIP coactivator protein. Q05BA5. F442A p/CIP-EGFP cells, EGFP fluorescence, 16 h. decrease of EGFP signal, % at 10 µM. 290,000 compounds, 0.01% hits;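 active = EGFP signal decrease of at least 30% at 10 µM or well 3 SD below plate mean, unless failing retest; inactive = the rest, including hits failing retest or dose response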
UBC9 SUMO inh: blocks human SUMOylation mediated by UBC9; P63279; HTRF SUMOylation assay, SAE1/SAE2 + UBC9, in vitro; inhibition, % at 35 µM; 290,000 compounds, 0.36% hits; in the data active = inhibition above about 50%, passing the limit was not always enough
T cell HTS: modulates CD8 T cell binding to vesicles | 2C CD8+ T cell-vesicle binding, flow cytometry; active compounds read low | response (vesicle binding), % at 7 µM | 330,000 compounds, 0.068% hits | AID 2052;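 active = response, share of CD8 T cells binding vesicles, and their 90th percentile fluorescence all below set limits, cut at about 80% in these data, passing the limit was not always enough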;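 also: values below 100% mean blocked vesicle binding to the CD8+ T cells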
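Material: 2C TCR transgenic mouse naive CD8+ T cells, MACS-purified. Also added: QL9-charged Drosophila Ld/ICAM-1/B7-1 vesicles. Timing: binding 1.5 h at 37 °C. Measured by: high-throughput flow cytometry with anti-B7-1 and anti-CD8 staining. Read-out: percent CD8+ FL2 mean versus row control. Controls: Unloaded micro-vesicles (low), QL9 vesicles with 0.7% DMSO (high).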
IMP-1 inh-2: blocks IMP-1 metallo-beta-lactamase in VIM-2 selectivity screen | 1,300 tested, under 10 active | AID 1856 | shares compounds with VIM-2 inh | inhibition, % at 5.6 µM | purified IMP-1, nitrocefin hydrolysis, epi-absorbance fluorescence; call rule not given here;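 also: 0% = enzyme with vehicle and 100% = vehicle without enzyme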
VIM-2 FRET inh: counter-screen for VIM-2 inhibitors: epi-absorbance artifacts via FRET | shares compounds with VIM-2 inh | purified VIM-2, CCF2 FRET substrate hydrolysis | inhibition, % at 5.6 µM | 1,300 compounds, 23% hits | AID 1857;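 active = inhibition above the mean of all tested compounds plus 3 SD, cut at about 19% in these data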;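 also: 0% = VIM-2 plus DMSO and 100% = no enzyme wells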
TEM-1 counter: TEM-1 inhibition, counter-screen for VIM-2 inhibitors; shares compounds with VIM-2 inh; Purified TEM-1, nitrocefin hydrolysis, epi-absorbance fluorescence; inhibition, % at 5.6 µM; 1,300 compounds, 3% hits;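 active = inhibition above that campaign's mean inhibition plus 3 SD, cut at about 0.46% in these data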;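 also: 0% = TEM-1 with DMSO and 100% = TEM-1 with 100 µM potassium clavulanate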
VIM-2 inh conf: confirmation of P. aeruginosa VIM-2 metallo-beta-lactamase inhibitors; shares compounds with VIM-2 inh; purified VIM-2, nitrocefin hydrolysis, epi-absorbance; inhibition, % at 5.6 µM; 1,300 compounds, 96% hits; AID 2187;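 active = inhibition of the VIM-2 beta-lactamase enzyme above about 11% from the earlier first-round screen, limit read from the data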;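 also: 0% = VIM-2 with DMSO and 100% = buffer wells without enzyme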
An asterisk follows results filed as active; i = inactive; / = no result shown. Compounds with a hit are over-represented: about 1.9% of the library has one in this group of screens.

SMILES | VIM-2 inh | Fh CTSL1 inh | IMP-1 inh-1 | p-CIP stab down | UBC9 SUMO inh | T cell HTS | IMP-1 inh-2 | VIM-2 FRET inh | TEM-1 counter | VIM-2 inh conf
O=C1[C@H]2[C@@H](c3ccc(Cl)cc3)N3C(=O)N(c4cccc(Cl)c4)C(=O)[C@@]3(Cc3ccccc3)[C@H]2C(=O)N1C1CCCCC1 | / | 1 | / | / | / | 231 | / | / | / | /
Oc1ccccc1N=N/C(=N/Nc1ccccc1O)c1ccccc1 | / | -5 | / | / | / | 968 | / | / | / | /
COc1ccc(NC(=O)COc2cccc3c2CCN(Cc2cccnc2)C3=O)c(OC)c1 | 14* | 0 | 0 | -13 | 1 | 138 | -2 | -5 | -5 | 23*
Cc1ccc(-c2csc3n[nH]c(=S)n23)cc1 | 46* | 0 | 0 | 0 | 9 | 209 | -1 | 70* | -3 | 57*
CSCc1cc(N(C)c2ccccc2)nc(-c2ccccn2)n1 | 64* | 0 | -3 | -3 | 5 | 111 | -4 | -56 | -7 | 72*
CCN(CC)CCNc1nc2c(c(=O)n(C)c(=O)n2C)n1C/C=C(/C)Cl | 1 | -1 | -2 | -2 | -22 | 305 | / | / | / | /
Cc1ccc(S(=O)(=O)NCCNC(=O)c2ccccc2)cc1 | -2 | 2 | -2 | -6 | 16 | 302 | / | / | / | /
COc1ccc(Nc2nc(N3CCN(C)CC3)nc3ccccc23)c(OC)c1 | 16* | 6 | -1 | -20 | -6 | 163 | -3 | 0 | -7 | 28*
CCN(CC)CCNC(=O)c1cc2c(-c3cccc(OC)c3)nn(C)c2s1 | 14* | 2 | -2 | 11 | 18 | 422 | -2 | 4 | -4 | 23*
CC(C)c1ccc(CN(C(=O)c2cccs2)C2CCS(=O)(=O)C2)cc1 (stereo not given) | 0 | 9 | -2 | 0 | 9 | 231 | / | / | / | /
COCCCNc1nc(N)c([N+](=O)[O-])c(N2CCCCCC2)n1 | -1 | 1 | -4 | -1 | -8 | 271 | / | / | / | /
CCc1cc2c(CN3CCN(C)CC3)cc(=O)oc2cc1O | 16* | 0 | 1 | -14 | 41 | 254 | -1 | -16 | 1.1* | 31*
CCOc1ccccc1C(=O)Nc1cccc(-c2ccc3nncn3n2)c1 | 21* | -5 | 0 | -1 | 6 | 165 | -3 | 1 | -8 | 31*
CC1=Nc2ccc(C)c3nc(C)cc(c23)N1c1ccc(C)cc1 | 2 | -2 | -2 | / | / | 176 | / | / | / | /
CNC(=S)N/N=C(\C)c1ccc(-n2ccnc2)cc1 | 23* | -1 | 1 | -2 | 21 | 313 | -4 | -15 | -7 | 43*
CC(NS(=O)(=O)c1ccc2c(c1)C(=O)c1cc(S(=O)(=O)NC(C)C(=O)O)ccc1-2)C(=O)O (stereo not given) | 18* | 0 | -2 | -1 | -7 | 110 | -3 | 21* | -6 | 19*
S=c1[nH]nc(CSCc2ccccc2Cl)n1C1CCCCC1 | 0 | / | -2 | -4 | -12 | / | / | / | / | /
O=C(N/N=C/c1ccc(-n2ccnc2)cc1)c1cccs1 | 77* | 1 | 0 | 10 | 13 | 173 | -3 | -11 | -6 | 84*
Cc1ccc(NC(=O)Cn2c(=O)c3cccn3c3ccccc32)cc1 | 1 | -5 | -1 | 2 | 12 | 343 | / | / | / | /
CC(C)c1ccc(/C=C2\SC(=S)N(CCC(=O)N3CCCCC3CCO)C2=O)cc1 (stereo not given) | -4 | 0 | -3 | -1 | -35 | 203 | / | / | / | /
